Measured values as given in ChEMBL document CHEMBL5126550, “In Silico Optimized Stapled Peptides Targeting WASF3 in Breast Cancer” (2022).
Blank lines part the entries; values can stand above or below the compound they belong to. Calls of active or inactive are those of the source. The rule behind the calls is not given here. Square brackets hold non-standard residues; d marks the D form. Peptide text beside a SMILES is read from it. Gly(pent-4-enyl) = C=CCCC[C@H](N)C(=O)O

Assays:
[1] = system: MDA-MB-231; assay: Drug uptake in human MDA-MB-231 cells by measuring uptake of fluorescence intensity in cytoplasm at 10 uM measured after 4 hrs by fluorescence microscopy method; type: functional, cell-based
Procedure, shortened: (§1)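 Cells incubated 4 h with 5(6)-carboxyfluorescein-labeled peptide (2 μM or 10 μM) or DMSO. Cytoplasmic fluorescence imaged by fluorescence microscopy. n = 4.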

[2] = target: T1, Actin-binding protein WASF3 (Homo sapiens) (UniProt Q9UPY6); assay: Degradation of WASF3 in human serum starved MDA-MB-231 cells assessed as reduction in ABI2 expression at 2 uM measured after 72 hrs by Western blot analysis; type: cell-based
T1 sequence (whole entry): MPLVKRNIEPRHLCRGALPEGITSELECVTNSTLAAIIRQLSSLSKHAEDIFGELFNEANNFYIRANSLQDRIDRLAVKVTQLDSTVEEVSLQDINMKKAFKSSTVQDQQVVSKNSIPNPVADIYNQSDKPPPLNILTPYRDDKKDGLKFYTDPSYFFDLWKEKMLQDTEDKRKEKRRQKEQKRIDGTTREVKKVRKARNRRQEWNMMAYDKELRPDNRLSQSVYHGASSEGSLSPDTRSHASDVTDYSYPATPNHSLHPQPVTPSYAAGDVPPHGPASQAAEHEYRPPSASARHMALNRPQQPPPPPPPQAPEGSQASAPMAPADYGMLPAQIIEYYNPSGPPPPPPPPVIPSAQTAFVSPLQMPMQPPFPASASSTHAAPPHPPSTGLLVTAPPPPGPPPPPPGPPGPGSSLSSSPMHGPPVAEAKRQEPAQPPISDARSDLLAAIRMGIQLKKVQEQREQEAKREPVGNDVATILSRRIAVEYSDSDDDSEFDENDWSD
Procedure, shortened: (§2)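 Cells treated 72 h with peptides or controls. Lysates immunoblotted for ABI2 and WASF3. Band densitometry from three independent Western blots.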

[3] = system: MDA-MB-231; assay: Downregulation of MMP9 expression in human MDA-MB-231 cells at 2 uM measured after 72 hrs by immunoblot analysis; type: functional, cell-based
Procedure, shortened: (§3)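 Cells exposed 72 h to peptides, scramble control or vehicle. MMP9 protein levels measured by immunoblotting and quantified by densitometry across three independent blots. Levels compared against scramble control and vehicle.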

[4] = target: T1, Actin-binding protein WASF3 (Homo sapiens); assay: Degradation of WASF3 in human serum starved MDA-MB-231 cells assessed as reduction in WASF3 expression at 2 uM measured after 72 hrs by Western blot analysis; type: cell-based; procedure, shortened: as §2
[5] = system: MDA-MB-231; assay: Drug uptake in human MDA-MB-231 cells by measuring uptake of fluorescence intensity in cytoplasm at 2 uM measured after 4 hrs by fluorescence microscopy method; type: functional, cell-based; procedure, shortened: as §1
[6] = system: MDA-MB-231; assay: Antiinvasive activity against human MDA-MB-231 cells assessed as reduction in cell motility incubated for 18 hrs by wound healing assay relative to control; type: functional, cell-based; details: dose 0.5-2 µM, DDE = dose-dependent effect
[7] = system: MDA-MB-231; assay: Induction of WRC disruption in human MDA-MB-231 cells assessed as increase in actin stress fiber formation at 2 uM incubated for 4 hrs by phalloidin-iFluor 594 dye based inverted fluorescent microscopic method; type: functional, cell-based
Procedure, shortened: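 Cells treated 4 h with biotin-labeled peptides, scramble control or DMSO. Cells then fixed, permeabilized and stained with phalloidin-iFluor 594 to show polymeric actin stress fibers by fluorescence imaging. n = 4.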

[8] = system: MDA-MB-231; assay: Antiinvasive activity against human MDA-MB-231 cells assessed as reduction in cell motility at 0.5 to 2 uM incubated for 18 hrs by wound healing assay relative to control; type: functional; design: scale not given: the % may be the effect or the level left; details: dose 0.5-2 µM
[9] = system: MDA-MB-231; assay: Antiinvasive activity against human MDA-MB-231 cells assessed as reduction in cell motility at 2 uM incubated for 18 hrs by wound healing assay; type: functional, cell-based
[10] = target: Abl interactor 2 (Homo sapiens) (UniProt Q9NYB9); assay: Binding affinity to ABI2 in human MDA-MB-231 cells at 2 uM measured after 4 hrs by measuring pulldown using streptavidin agarose resin by immunoblot analysis
Chain of Abl interactor 2 (Homo sapiens) (Q9NYB9 whole entry, looked up): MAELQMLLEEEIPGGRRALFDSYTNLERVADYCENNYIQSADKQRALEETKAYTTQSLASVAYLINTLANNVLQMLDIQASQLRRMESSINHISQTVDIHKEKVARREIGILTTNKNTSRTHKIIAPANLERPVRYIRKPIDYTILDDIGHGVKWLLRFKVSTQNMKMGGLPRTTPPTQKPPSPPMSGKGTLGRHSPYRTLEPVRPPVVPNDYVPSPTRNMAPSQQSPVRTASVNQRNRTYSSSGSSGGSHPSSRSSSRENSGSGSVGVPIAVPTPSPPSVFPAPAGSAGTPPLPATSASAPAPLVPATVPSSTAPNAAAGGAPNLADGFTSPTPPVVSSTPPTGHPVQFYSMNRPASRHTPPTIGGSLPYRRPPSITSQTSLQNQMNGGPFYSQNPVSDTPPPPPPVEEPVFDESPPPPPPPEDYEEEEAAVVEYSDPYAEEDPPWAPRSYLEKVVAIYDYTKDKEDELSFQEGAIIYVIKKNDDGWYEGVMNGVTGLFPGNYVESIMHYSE

[11] = Downregulation of MMP9 expression in human MDA-MB-231 cells at 2 uM measured after 72 hrs by immunoblot analysis relative to control; type: functional; procedure, shortened: as §3
[12] = system: MDA-MB-231; assay: Antiinvasive activity against human MDA-MB-231 cells assessed as reduction in number of invading cells incubated for 24 hrs by crystal violet staining based matrigel trans well migration assay; type: functional, cell-based; details: dose 0.5-2 µM, DDE = dose-dependent effect
Procedure, shortened: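 Matrigel invasion assay with peptide at 0.5–2 μM, scramble control (2 μM), reference peptide (10 μM) or DMSO. Invading cells fixed with paraformaldehyde, stained with crystal violet, imaged and counted in ImageJ. At least three independent assays; mean ± SD; one-way ANOVA with Bonferroni test.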

[13] = system: MDA-MB-231; assay: Drug uptake in human MDA-MB-231 cells by measuring uptake of fluorescence intensity in cytoplasm at 10 uM measured after 4 hrs by fluorescence microscopy method

- Activity [2]: Active
- Activity [4]: Active
- Activity [10]: Active
Compound: C=CCCC[C@H](NC(=O)[C@H](CCCCN)NC(=O)[C@H](CO)NC(=O)[C@H](CC(C)C)NC(=O)[C@H](CCCC=C)NC(=O)[C@H](CO)NC(=O)[C@H](CC(C)C)NC(=O)[C@H](CCCCN)NC(=O)[C@H](CCCNC(=N)N)NC(=O)[C@@H](NC(=O)[C@@H](NC(=O)[C@@H](N)CCCCN)[C@@H](C)CC)[C@@H](C)CC)C(=O)N[C@@H](C)C(=O)N[C@@H](CCC(=O)O)C(=O)N[C@@H](CCCCN)C(=O)N[C@H](C(=O)N[C@@H](Cc1ccccc1)C(=O)NCC(=O)N[C@@H](CCC(=O)O)C(=O)N[C@@H](CC(C)C)C(=O)N[C@@H](Cc1ccccc1)C(=O)N[C@@H](CCCCN)C(=O)O)[C@@H](C)CC (H-KIIRKLS[Gly(pent-4-enyl)]LSK[Gly(pent-4-enyl)]AEKIFGELFK-OH)
- Drug uptake ([1]; dose 2.0 µM, in the assay text read “at 2 uM” for “at 10 uM”): Active
- Activity [3]: Active
- Drug uptake [5]: Active
- Activity [6]: Dde
- Activity [7]: Active
- Activity [8]: 48%
- Activity [9]: Active
- Activity [11]: 40%
- Activity [12]: Dde

Compound: C=CCCC[C@H](NC(=O)[C@H](CO)NC(=O)[C@H](CC(C)C)NC(=O)[C@H](CCCCN)NC(=O)[C@H](CO)NC(=O)[C@H](CC(C)C)NC(=O)[C@H](CCC(N)=O)NC(=O)[C@H](CCCNC(=N)N)NC(=O)[C@@H](NC(=O)[C@@H](NC(=O)[C@@H](N)CCCCN)[C@@H](C)CC)[C@@H](C)CC)C(=O)N[C@@H](Cc1cnc[nH]1)C(=O)N[C@@H](C)C(=O)N[C@@H](CCC(=O)O)C(=O)N[C@@H](CCCC=C)C(=O)N[C@H](C(=O)N[C@@H](Cc1ccccc1)C(=O)NCC(=O)N[C@@H](CCC(=O)O)C(=O)N[C@@H](CC(C)C)C(=O)N[C@@H](Cc1ccccc1)C(=O)N[C@@H](CCCCN)C(=O)O)[C@@H](C)CC (H-KIIRQLSKLS[Gly(pent-4-enyl)]HAE[Gly(pent-4-enyl)]IFGELFK-OH)
- Activity [9]: Active

Compound: C=CCCC[C@H](NC(=O)[C@H](CO)NC(=O)[C@H](CC(C)C)NC(=O)[C@H](CCC(N)=O)NC(=O)[C@H](CCCC=C)NC(=O)[C@@H](NC(=O)[C@@H](NC(=O)[C@@H](N)CCCCN)[C@@H](C)CC)[C@@H](C)CC)C(=O)N[C@@H](CC(C)C)C(=O)N[C@@H](CO)C(=O)N[C@@H](CCCCN)C(=O)N[C@@H](Cc1cnc[nH]1)C(=O)N[C@@H](C)C(=O)N[C@@H](CCC(=O)O)C(=O)N[C@@H](CCCCN)C(=O)N[C@H](C(=O)N[C@@H](Cc1ccccc1)C(=O)NCC(=O)N[C@@H](CCC(=O)O)C(=O)N[C@@H](CC(C)C)C(=O)N[C@@H](Cc1ccccc1)C(=O)N[C@@H](CCCCN)C(=O)O)[C@@H](C)CC (H-KII[Gly(pent-4-enyl)]QLS[Gly(pent-4-enyl)]LSKHAEKIFGELFK-OH)
- Activity [9]: Active

- Activity [2]: Active
- Activity [4]: Active
Compound: C=CCCC[C@H](NC(=O)[C@H](CO)NC(=O)[C@H](CC(N)=O)NC(=O)[C@@H](NC(=O)[C@H](CCCC=C)NC(=O)[C@H](CCCCN)NC(=O)[C@H](CCC(=O)O)NC(=O)[C@@H](N)CC(C)C)[C@@H](C)O)C(=O)N[C@@H](CC(C)C)C(=O)N[C@@H](C)C(=O)N[C@@H](CCCCN)C(=O)N[C@H](C(=O)N[C@H](C(=O)N[C@@H](CCCNC(=N)N)C(=O)N[C@@H](CCC(N)=O)C(=O)N[C@@H](CC(C)C)C(=O)O)[C@@H](C)CC)[C@@H](C)CC (H-LEK[Gly(pent-4-enyl)]TNS[Gly(pent-4-enyl)]LAKIIRQL-OH)
- Drug uptake ([1]; dose 10.0 µM): Active
- Drug uptake [13]: Active

Compound: C=CCCC[C@H](NC(=O)[C@H](CCCNC(=N)N)NC(=O)[C@@H](NC(=O)[C@@H](NC(=O)[C@@H](N)CCCC=C)[C@@H](C)CC)[C@@H](C)CC)C(=O)N[C@@H](CC(C)C)C(=O)N[C@@H](CO)C(=O)N[C@@H](CCCCN)C(=O)N[C@@H](CC(C)C)C(=O)N[C@@H](CO)C(=O)N[C@@H](CCCCN)C(=O)N[C@@H](Cc1cnc[nH]1)C(=O)N[C@@H](C)C(=O)N[C@@H](CCC(=O)O)C(=O)N[C@@H](CCCCN)C(=O)N[C@H](C(=O)N[C@@H](Cc1ccccc1)C(=O)NCC(=O)N[C@@H](CCC(=O)O)C(=O)N[C@@H](CC(C)C)C(=O)N[C@@H](Cc1ccccc1)C(=O)N[C@@H](CCCCN)C(=O)O)[C@@H](C)CC (H-[Gly(pent-4-enyl)]IIR[Gly(pent-4-enyl)]LSKLSKHAEKIFGELFK-OH)
- Activity [9]: Active
